We go through 27 compounds from ChEMBL document CHEMBL1134085, “Discovery of potent and selective phenylalanine derived CCR3 antagonists. Part 1” (Bioorg Med Chem Lett, 2001).

In assay [1] the target is T1, C-C chemokine receptor type 3 (Homo sapiens, UniProt P51677).
T1 sequence (P51677 whole entry): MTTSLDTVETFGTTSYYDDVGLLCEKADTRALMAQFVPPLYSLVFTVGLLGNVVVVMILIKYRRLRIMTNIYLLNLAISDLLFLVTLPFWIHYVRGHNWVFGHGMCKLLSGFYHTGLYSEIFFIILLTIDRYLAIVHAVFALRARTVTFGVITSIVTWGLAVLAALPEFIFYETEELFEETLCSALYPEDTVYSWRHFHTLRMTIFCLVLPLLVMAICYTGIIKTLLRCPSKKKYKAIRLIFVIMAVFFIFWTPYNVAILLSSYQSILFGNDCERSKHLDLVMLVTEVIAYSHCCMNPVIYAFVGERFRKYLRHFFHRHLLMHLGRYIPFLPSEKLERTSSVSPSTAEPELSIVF
Nature of the assay: Inhibitory activity against human eosinophil C-C chemokine receptor type 3 using [125I]- human eotaxin as the radioligand. The essentials:
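Competition binding on CCR3 from purified human eosinophils as receptor source, with [125I]human eotaxin as radioligand; IC50 taken as displacement of radioligand binding.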

Assay [2] addresses T1, C-C chemokine receptor type 3. Kind of assay: […] against C-C chemokine receptor type 3 by displacing Eotaxin radioligand, using [Ca2+] mobilization assay. The format is functional. The essentials:
(§1)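 Functional antagonism was tested in RBL-2H3 cells expressing CCR3. Cells were challenged with eotaxin or eotaxin-2, and the resulting rise in intracellular Ca2+ was measured. Inhibition of this calcium mobilization is reported as an IC50 in nM.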

Assay [3] has the same target. Kind of assay: […] activity against C-C chemokine receptor type 3 by displacing [125I]-MCP-4 radioligand, using CCR3 binding assay.
The target is the same in assay [4]. Nature of the assay: […] activity against C-C chemokine receptor type 3 by displacing Eotaxin-2 radioligand, using [Ca2+] mobilization assay. The format is functional. The method in brief:
as §1

“And” between values parts separate entries of the source, which are not always exact repeats. Equal values may be shown once. Where a SMILES comes first, the peptide text is derived from it. The star is where a group is joined. Cbz = O=C(OCc1ccccc1)* Some results are limits rather than exact numbers.

Regarding `CCOC(=O)[C@H](Cc1ccccc1)NC(=O)c1ccccc1`, the IC50 (usually the point on the concentration scale where inhibition reaches its midpoint) in assay [1] stood at 190 nM.
Turning to `CCOC(=O)[C@H](Cc1ccc(O)cc1)NC(=O)c1cccc2ccccc12`, in assay [1], the IC50 stood at 80 nM.
Same read-out and setting: in the case of `CCOC(=O)[C@H](Cc1c[nH]c2ccccc12)NC(=O)c1ccccc1` it was 325 nM; in that of `CCOC(=O)[C@H](Cc1ccc([N+](=O)[O-])cc1)NC(=O)c1ccc(C)cc1C`, 3 nM.
Same read-out and setting: for `CCOC(=O)[C@H](Cc1ccc(O)cc1)NC(=O)[C@H](CC(N)=O)NC(=O)OCc1ccccc1` (Cbz-Asn-Tyr-OEt) the value was > 25000 nM; for `CCOC(=O)[C@H](Cc1ccc([N+](=O)[O-])cc1)NC(=O)c1ccccc1`, 49 nM; for `CCOC(=O)[C@H](CCc1ccccc1)NC(=O)c1ccccc1`, 5950 nM.
In assay [1], `CCOC(=O)[C@H](Cc1ccc(O)cc1)NC(=O)c1ccccc1` showed an IC50 of 383 nM.
Still for that read-out and setting: for `CCOC(=O)[C@H](Cc1ccc(O)cc1)NC(=O)[C@H](Cc1ccccc1)NC(=O)OCc1ccccc1` (Cbz-Phe-Tyr-OEt) the value was 6250 nM; for `CCOC(=O)[C@@H](NC(=O)c1ccccc1)c1ccccc1`, > 20000 nM.
For the compound `COC(=O)[C@H](Cc1ccc([N+](=O)[O-])cc1)NC(=O)c1cccc2ccccc12`, the IC50 in assay [2] was 38 nM; in assay [1], 5 nM; in assay [3], 7 nM; in assay [4], 35 nM and 20 nM.
With `CCOC(=O)[C@H](Cc1ccc(O)cc1)NC(=O)[C@H](CCC(N)=O)NC(=O)OCc1ccccc1` (Cbz-Gln-Tyr-OEt), the IC50 in assay [1] is > 25000 nM.
In the case of `CCOC(=O)[C@H](Cc1ccc(O)cc1)NC(=O)[C@H](CO)NC(=O)OCc1ccccc1` (Cbz-Ser-Tyr-OEt), in assay [1], the IC50 is > 25000 nM.
For `CCOC(=O)[C@H](Cc1ccc([N+](=O)[O-])cc1)NC(=O)c1cccc2ccccc12`, in assay [1], the IC50 turned out to be 8 nM.
Still for that read-out and setting: for `CCOC(=O)[C@H](Cc1ccc(O)cc1)NC(=O)Cc1ccccc1` the value was 2600 nM.
Still for that read-out and setting: in the case of `CCOC(=O)[C@H](Cc1ccc(O)cc1)NC(=O)Nc1ccccc1` it was > 33000 nM; in that of `CC(C)OC(=O)[C@H](Cc1ccc([N+](=O)[O-])cc1)NC(=O)c1cccc2ccccc12`, 21 nM; in that of `CCOC(=O)[C@H](Cc1ccc(O)cc1)NC(=O)c1ccccn1`, 1700 nM.
Same read-out and setting: in the case of `CCOC(=O)[C@H](Cc1cc(I)c(O)c(I)c1)NC(=O)c1ccccc1` it was 535 nM; in that of `CCOC(=O)[C@H](Cc1ccc(O)cc1)NS(=O)(=O)c1ccc(C)cc1`, 16000 nM.
As for `CN(C)C(=O)[C@H](Cc1ccc([N+](=O)[O-])cc1)NC(=O)c1cccc2ccccc12`, in assay [1], the IC50 was > 33000 nM.
Turning to `CCCC(=O)[C@H](Cc1ccc([N+](=O)[O-])cc1)NC(=O)c1cccc2ccccc12`, the IC50 in assay [1] is > 33000 nM.
`O=C(N[C@@H](Cc1ccc([N+](=O)[O-])cc1)C(=O)OCc1ccccc1)c1cccc2ccccc12`: the IC50 in assay [1] was 18 nM.
In assay [1], `CCOC(=O)[C@H](C)NC(=O)c1ccccc1` showed an IC50 of 9000 nM.
Same read-out and setting: in the case of `CCOC(=O)[C@@H](Cc1ccc(O)cc1)NC(=O)c1ccccc1` it was > 50000 nM; in that of `O=C(N[C@@H](Cc1ccc([N+](=O)[O-])cc1)C(=O)NCc1ccccc1)c1cccc2ccccc12`, 4000 nM.
In assay [1], `CC(C)(C)OC(=O)[C@H](Cc1ccc([N+](=O)[O-])cc1)NC(=O)c1cccc2ccccc12` showed an IC50 of 57 nM.
